# According to ChEMBL document CHEMBL4715813, “Allicin-inspired pyridyl disulfides as antimicrobial agents for multidrug-resistant Staphylococcus aureus” (Eur J Med Chem, 2018):
# How the values were obtained:
# Bacillus anthracis = assay: Antibacterial activity against Bacillus anthracis Sterne 34F2 assessed as zone of inhibition by disc diffusion method; assay type: functional
# Enterococcus faecium = assay: Antibacterial activity against vancomycin-resistant Enterococcus faecium ATCC 700221 assessed as zone of inhibition by disc diffusion method; assay type: functional
# Enterococcus faecalis = assay: Antibacterial activity against vancomycin-susceptible Enterococcus faecalis ATCC 29212 assessed as zone of inhibition by disc diffusion method; assay type: functional
# Staphylococcus aureus [1] = assay: Antibacterial activity against methicillin-susceptible Staphylococcus aureus ATCC 25923 assessed as zone of inhibition by disc diffusion method; assay type: functional
# Staphylococcus aureus [2] = assay: Antibacterial activity against community acquired methicillin-resistant Staphylococcus aureus BAA 1747 assessed as zone of inhibition by disc diffusion method; assay type: functional
# Staphylococcus aureus [3] = assay: Antibacterial activity against hospital acquired methicillin-resistant Staphylococcus aureus ATCC 43300 assessed as zone of inhibition by disc diffusion method; assay type: functional
# Staphylococcus aureus [4] = assay: Antibacterial activity against heterogeneous vancomycin-intermediate resistant Staphylococcus aureus Mu3 ATCC 700698 assessed as zone of inhibition by disc diffusion method; assay type: functional
# Staphylococcus aureus [5] = assay: Antibacterial activity against vancomycin-intermediate resistant Staphylococcus aureus Mu50 ATCC 700699 assessed as zone of inhibition by disc diffusion method; assay type: functional
# Staphylococcus aureus [6] = assay: Antibacterial activity against vancomycin-resistant Staphylococcus aureus HIP11714 assessed as zone of inhibition by disc diffusion method; assay type: functional
# [7] = system: Staphylococcus epidermidis; assay: Antibacterial activity against Staphylococcus epidermidis ATCC 14990 assessed as zone of inhibition by disc diffusion method; assay type: functional
# Staphylococcus aureus [8] = assay: Antibacterial activity against methicillin-susceptible Staphylococcus aureus ATCC 25923 assessed as bacterial growth inhibition incubated for 20 hrs by broth dilution method; assay type: functional
# How it was run: (§1)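 Broth microdilution: 0.5 McFarland suspension from an overnight culture, diluted 1:100 in cation-adjusted Mueller Hinton broth (CAMHB), given serial dilutions of test agent for 20 h at 37 °C. MIC is the lowest concentration with no visible growth.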
# Staphylococcus aureus [9] = assay: Bactericidal activity against methicillin-susceptible Staphylococcus aureus ATCC 25923 assessed as bacterial killing incubated for over night; assay type: functional
# How it was run: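 5 μL from each well was spotted on agar and incubated overnight. MBC was taken as the lowest concentration with no visible growth.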
# Staphylococcus aureus [10] = assay: Ratio of MBC to MIC against methicillin-susceptible Staphylococcus aureus ATCC 25923; assay type: functional
# How it was run: (§2)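 For MBC, 5 μL from each well was spotted on agar and incubated overnight; MBC is the lowest concentration with no visible growth. Ratio taken as MBC over MIC.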
# Staphylococcus aureus [11] = assay: Antibacterial activity against methicillin-resistant Staphylococcus aureus ATCC 43300 assessed as bacterial growth inhibition incubated for 20 hrs by broth dilution method; assay type: functional; how it was run: as §1
# Staphylococcus aureus [12] = assay: Bactericidal activity against methicillin-resistant Staphylococcus aureus ATCC 43300 assessed as bacterial killing incubated for over night; assay type: functional; how it was run: as §2
# Staphylococcus aureus [13] = assay: Ratio of MBC to MIC against methicillin-resistant Staphylococcus aureus ATCC 43300; assay type: functional; how it was run: as §2
# Staphylococcus aureus [14] = assay: Antibacterial activity against linezolid-resistant Staphylococcus aureus assessed as bacterial growth inhibition incubated for 20 hrs by broth dilution method; assay type: functional; how it was run: as §1
# Staphylococcus aureus [15] = assay: Bactericidal activity against linezolid-resistant Staphylococcus aureus assessed as bacterial killing incubated for over night
# Staphylococcus aureus [16] = assay: Ratio of MBC to MIC against linezolid-resistant Staphylococcus aureus; assay type: functional; how it was run: as §2
# Staphylococcus aureus [17] = assay: Antibacterial activity against heterogeneous vancomycin-intermediate Staphylococcus aureus Mu3 ATCC 700698 assessed as bacterial growth inhibition incubated for 20 hrs by broth dilution method; assay type: functional; how it was run: as §1
# Staphylococcus aureus [18] = assay: Bactericidal activity against heterogeneous vancomycin-intermediate Staphylococcus aureus Mu3 ATCC 700698 assessed as bacterial killing incubated for over night; assay type: functional; how it was run: as §2
# Staphylococcus aureus [19] = assay: Ratio of MBC to MIC against heterogeneous vancomycin-intermediate Staphylococcus aureus Mu3 ATCC 700698; assay type: functional; how it was run: as §2
# Staphylococcus aureus [20] = assay: Antibacterial activity against vancomycin-intermediate resistant Staphylococcus aureus Mu50 ATCC 700699 assessed as bacterial growth inhibition incubated for 20 hrs by broth dilution method; assay type: functional; how it was run: as §1
# Staphylococcus aureus [21] = assay: Bactericidal activity against vancomycin-intermediate resistant Staphylococcus aureus Mu50 ATCC 700699 assessed as bacterial killing incubated for over night; assay type: functional; how it was run: as §2
# Staphylococcus aureus [22] = assay: Ratio of MBC to MIC against vancomycin-intermediate resistant Staphylococcus aureus Mu50 ATCC 700699; assay type: functional; how it was run: as §2
# Staphylococcus aureus [23] = assay: Antibacterial activity against vancomycin-resistant Staphylococcus aureus HIP11714 assessed as inhibition of bacterial growth incubated for 20 hrs by broth microdilution method; assay type: functional; conditions: HIP11714, 20 h; how it was run: as §1
# Staphylococcus aureus [24] = assay: Antibacterial activity against vancomycin-intermediate Staphylococcus aureus clinical isolate 12 assessed as bacterial growth inhibition after 20 hrs by broth microdilution assay; assay type: functional; how it was run: as §1
# Staphylococcus aureus [25] = assay: Antibacterial activity against vancomycin-resistant Staphylococcus aureus clinical isolate 10 assessed as bacterial growth inhibition after 20 hrs by broth microdilution assay; assay type: functional; how it was run: as §1
# Staphylococcus aureus [26] = assay: Antibacterial activity against methicillin-susceptible Staphylococcus aureus ATCC 25923 in presence of glutathione; assay type: functional
# How it was run: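 Broth microdilution MIC: a 0.5 McFarland suspension from overnight culture was diluted 1:100 in cation-adjusted Mueller Hinton broth supplemented with glutathione 100 μM. It was exposed to serial dilutions for 20 h at 37 °C. MIC was taken as the lowest concentration with no visible growth.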
# Staphylococcus aureus [27] = assay: Antibacterial activity against methicillin-susceptible Staphylococcus aureus ATCC 25923 in presence of 0.05% v/v albumin; assay type: functional
# Staphylococcus aureus [28] = assay: Antibacterial activity against methicillin-susceptible Staphylococcus aureus ATCC 25923 in presence of 5% v/v serum; assay type: functional
# Staphylococcus aureus [29] = assay: Antibacterial activity against methicillin-susceptible Staphylococcus aureus ATCC 25923 in presence of 10% v/v serum; assay type: functional
smiles,measurement,setting,value
CN[C@H](CC(C)C)C(=O)N[C@H]1C(=O)N[C@@H](CC(N)=O)C(=O)N[C@H]2C(=O)N[C@H]3C(=O)N[C@H](C(=O)N[C@H](C(=O)O)c4cc(O)cc(O)c4-c4cc3ccc4O)[C@H](O)c3ccc(c(Cl)c3)Oc3cc2cc(c3O[C@@H]2O[C@H](CO)[C@@H](O)[C@H](O)[C@H]2O[C@H]2C[C@](C)(N)[C@H](O)[C@H](C)O2)Oc2ccc(cc2Cl)[C@H]1O [VANCOMYCIN],diameter of the inhibition zone (DIZ),Bacillus anthracis,26 mm
same,diameter of the inhibition zone (DIZ),Enterococcus faecium,0 mm
same,diameter of the inhibition zone (DIZ),Enterococcus faecalis,21 mm
same,diameter of the inhibition zone (DIZ),Staphylococcus aureus [1],22 mm
same,diameter of the inhibition zone (DIZ),Staphylococcus aureus [2],20 mm
same,diameter of the inhibition zone (DIZ),Staphylococcus aureus [3],21 mm
same,diameter of the inhibition zone (DIZ),Staphylococcus aureus [4],20 mm
same,diameter of the inhibition zone (DIZ),Staphylococcus aureus [5],20 mm
same,diameter of the inhibition zone (DIZ),Staphylococcus aureus [6],11 mm
same,diameter of the inhibition zone (DIZ),[7],24 mm
same,MIC,Staphylococcus aureus [8],0.78 µM
same,MBC,Staphylococcus aureus [9],1.56 µM
same,Ratio,Staphylococcus aureus [10],2
same,MIC,Staphylococcus aureus [11],0.39 µM
same,MBC,Staphylococcus aureus [12],0.78 µM
same,Ratio,Staphylococcus aureus [13],2
same,MIC,Staphylococcus aureus [14],0.78 µM
same,MBC,Staphylococcus aureus [15],1.56 µM
same,Ratio,Staphylococcus aureus [16],2
same,MIC,Staphylococcus aureus [17],0.78 µM
same,MBC,Staphylococcus aureus [18],0.78 µM
same,Ratio,Staphylococcus aureus [19],1
same,MIC,Staphylococcus aureus [20],3.13 µM
same,MBC,Staphylococcus aureus [21],3.13 µM
same,Ratio,Staphylococcus aureus [22],1
same,MIC,Staphylococcus aureus [23],> 50 µM
same,MIC50,Staphylococcus aureus [24],3.13 µM
same,MIC90,Staphylococcus aureus [24],3.13 µM
same,MIC50,Staphylococcus aureus [25],> 50 µM
same,MIC90,Staphylococcus aureus [25],> 50 µM
same,MIC,Staphylococcus aureus [26],0.78 µM
same,MIC,Staphylococcus aureus [27],0.78 µM
same,MIC,Staphylococcus aureus [28],0.78 µM
same,MIC,Staphylococcus aureus [29],0.78 µM
